Experimental data collected from several papers.
Target: 5-hydroxytryptamine receptor 1A (HTR1A, Homo sapiens, UniProt P08908)
Sequence (P08908 1-422, as in one of the studies): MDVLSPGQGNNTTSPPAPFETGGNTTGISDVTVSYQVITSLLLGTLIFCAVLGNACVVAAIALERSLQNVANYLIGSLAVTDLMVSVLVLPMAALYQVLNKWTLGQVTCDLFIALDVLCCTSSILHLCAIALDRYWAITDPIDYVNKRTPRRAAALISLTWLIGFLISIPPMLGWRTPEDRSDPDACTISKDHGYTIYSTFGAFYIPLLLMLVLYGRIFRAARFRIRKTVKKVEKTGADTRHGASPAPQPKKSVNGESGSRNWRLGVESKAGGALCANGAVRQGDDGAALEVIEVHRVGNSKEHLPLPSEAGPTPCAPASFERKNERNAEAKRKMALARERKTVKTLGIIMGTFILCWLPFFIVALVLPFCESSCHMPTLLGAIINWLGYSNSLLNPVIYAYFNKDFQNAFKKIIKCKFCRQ

SMILES | read-out | mode | method | concentration | quantity | result
CN([C@@H]1CCc2c(CC(=O)O)c3ccccc3n2C1)S(=O)(=O)c1ccc(F)cc1 | ligand displacement | – | radioligand | 10 µM | inhibition | 15.5%
N#Cc1cc(Cn2c(N3CCCC3)nc3ccccc32)ccc1F | ligand displacement | – | – | 10 µM | inhibition | -8.04%
CCN(Cc1ccccc1C(F)(F)F)C(=O)C1CCN(S(=O)(=O)c2ccc3[nH]ncc3c2)CC1 | ligand displacement | – | radioligand | 10 µM | inhibition | 0%
COc1cc2c3c(c1OC)-c1cc4c(cc1CC3N(C)CC2c1ccccc1)OCO4 (stereo not shown) | ligand displacement | – | radioligand | 10 µM | inhibition | < 50%
O=C(CCCN1CCCN(c2ccc(Cl)cc2)CC1)c1ccc(F)cc1 | cAMP | agonist | luciferase | – | Emax | 4.4%
COc1cc(NC(C)=O)c(Cl)cc1C(=O)Nc1nccs1 | ligand displacement | – | radioligand | 10 µM | inhibition | 23.8%
CN1CCN(CCCOc2ccc(=O)n(-c3ccc(Cl)c(Cl)c3)n2)CC1 | ligand displacement | – | – | 1 µM | inhibition | 20.6%
CCCNc1nc2ccccc2n1Cc1ccc(Cl)cc1 | ligand displacement | – | – | 10 µM | inhibition | 0.33%
COc1ccc(-n2nc(OCCCN3CCCCC3)ccc2=O)cc1 | ligand displacement | – | – | 1 µM | inhibition | 18.5%
CC1=C(C#N)C(c2ccc3c(c2)c(NC(=O)c2ccccc2C)nn3C)C(C#N)=C(C)N1 | ligand displacement | – | radioligand | 10 µM | inhibition | 8.55%
O=C1N=C(N2CCCCN2)S/C1=C\c1ccc(F)cc1O | ligand displacement | – | radioligand | 10 µM | inhibition | 20%
O=C(Nc1ccc(S(=O)(=O)N2CCC(Cl)CC2)cc1)c1ccc([N+](=O)[O-])o1 | ligand displacement | – | radioligand | 10 µM | inhibition | 4%
CCCCCCOc1c(OC)cc2c3c1-c1cc4c(cc1CC3N(C)CC2c1ccccc1)OCO4 (stereo not shown) | ligand displacement | – | radioligand | 10 µM | inhibition | -13.5%
CCN(CC)c1ccc(C2Nc3ccc(C(=O)c4ccccc4)cc3NC3=C2C(=O)CC(C)(C)C3)cc1 (stereo not shown) | ligand displacement | – | radioligand | 10 µM | inhibition | 22%
c1ccc(N2CCN(Cc3nc4ccccc4[nH]3)CC2)nc1 | ligand displacement | – | radioligand | 10 µM | inhibition | 37.9%
Oc1cccc(Nc2nc(-c3ccc(F)cc3F)cs2)c1 | ligand displacement | – | radioligand | 10 µM | inhibition | 31.5%
